MPTP inh – mitochondrial permeability transition pore inhibitors, primary screen, biochemical, isolated mouse mitochondria, absorbance; Ca2+ swelling absorbance, 30 min; AID 602449, 2012; inhibition, % at 10 µM; actives 1.4% (n = 360,000);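 active = inhibition of 50% or more, scaled per plate between neutral and stimulator controls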
ADAM10 inh – human ADAM10 inhibitors, primary screen, biochemical, QFRET, HTS | Disintegrin and metalloproteinase domain-containing protein 10 (Homo sapiens), O14672 | recombinant ADAM10, EDANS/DABCYL FRET peptide cleavage, 3 h | inhibition, % at 7 µM | actives 0.62% (n = 370,000) | AID 720582, 2013;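 active = inhibition above a per-campaign cutoff equal to the mean of compounds falling between control-based bounds plus 3 SD, cut at about 20% in these data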
Target sequence (O14672 214-748 limits assumed): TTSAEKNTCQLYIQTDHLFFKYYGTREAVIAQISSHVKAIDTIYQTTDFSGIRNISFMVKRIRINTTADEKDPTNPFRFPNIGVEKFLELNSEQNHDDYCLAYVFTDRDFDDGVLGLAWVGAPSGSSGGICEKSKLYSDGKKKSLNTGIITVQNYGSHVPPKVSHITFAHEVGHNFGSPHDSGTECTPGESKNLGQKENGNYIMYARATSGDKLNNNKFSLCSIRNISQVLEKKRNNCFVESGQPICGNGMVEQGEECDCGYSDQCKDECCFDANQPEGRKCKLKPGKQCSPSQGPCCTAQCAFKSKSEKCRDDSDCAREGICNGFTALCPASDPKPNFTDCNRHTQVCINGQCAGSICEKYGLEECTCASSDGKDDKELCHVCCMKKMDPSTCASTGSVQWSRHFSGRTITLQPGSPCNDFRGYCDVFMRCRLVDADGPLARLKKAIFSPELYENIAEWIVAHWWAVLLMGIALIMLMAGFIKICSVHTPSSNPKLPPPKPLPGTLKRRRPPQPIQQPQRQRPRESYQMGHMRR
MT1-MMP act inh – blockers of MT1-MMP proenzyme processing, primary screen, HT1080 RFP-PRO-GFP cells, GFP/RFP fluorescence. Matrix metalloproteinase-14 (Homo sapiens), P50281. GFP/RFP ratio fluorescence, overnight; percent of plate control window, DMSO zero. GFP/RFP ratio change, % at 20 µM. actives 0.061% (n = 360,000). AID 651647, 2012;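 active = GFP/RFP ratio change of at least 30% with cell ATP level not reduced by more than half and red fluorescence within 50% of control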
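Assay system: HT1080 RFP-PRO-GFP cells | Dosing: 20 µM single dose, 1% DMSO | Incubation: Cells overnight before dosing, compound overnight, 37 °C, 5% CO2 | Evaluation: GFP/RFP fluorescence ratio | Control set: DMSO-only wells and HT1080 RFP-L50D-GFP cell wells as references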
NR3A LBD binder – binders of NR3A ligand-binding domain, primary screen, biophysical, differential scanning fluorimetry, uHTS; Glutamate receptor ionotropic, NMDA 3A (GRIN3A) ligand-binding domain; NR3A LBD differential scanning fluorimetry, Tm shift; 0% = protein alone, 100% = glycine-bound protein; Tm shift relative to glycine control, % at 25 µM; actives 2.5% (n = 340,000); AID 1259313, 2017;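 active = melting temperature shift of at least 10% of the positive control shift, at one fixed dose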
ADAM17 inh – ADAM17 inhibitors, primary screen, biochemical, QFRET | actives 0.83% (n = 370,000) | Disintegrin and metalloproteinase domain-containing protein 17 (Homo sapiens), P78536 | AID 720648, 2013 | recombinant ADAM17, EDANS/DABCYL FRET peptide cleavage | inhibition, % at 6.95 µM;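 active = inhibition above the mean of compounds lying between control limits plus 3 SD, set per campaign, cut at about 8.5% in these data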
SKN-1 inh – suppressors of acrylamide-induced Pgst-4::GFP reporter in worms, primary screen, SKN-1 inhibitor project, whole organism, uHTS, GFP/RFP fluorescence ratio, strain VP596; inhibition, % at 21.8 µM; C. elegans VP596 Pgst-4::GFP/RFP ratio, 24 h; actives 0.49% (n = 360,000); AID 624304, 2012;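 active = interference check ratio from 0.5 to 1.5 plus GFP to RFP signal ratio inhibition reaching or exceeding a fixed threshold, cut at about 30% in these data, passing the limit was not always enough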
Rh123 counter – fluorescence retest of MPTP screen hits in isolated mitochondria, single concentration; membrane potential, Rhodamine 123 fluorescence; AID 624504, 2012; actives 78% (n = 5,000); shares compounds with MPTP inh; inhibition, % at 10 µM; in the data active = inhibition above about 22%
MPTP swell DR – mitochondrial permeability transition pore inhibitors, dose response, biochemical, absorbance, uHTS hits; shares compounds with MPTP inh; isolated mitochondria swelling; IC50, µM; actives 58% (n = 780); AID 651561, 2012; in the data active = IC50 below about 20 µM
MPTP cs DR – fluorescent counter-screen in isolated mitochondria, dose response, counter-screen for MPTP inhibitor project, biochemical, fluorescence, uHTS hits | AID 651564, 2012 | IC50, µM | actives 49% (n = 780) | shares compounds with MPTP inh | isolated mitochondria counterscreen, fluorescence read-out; in the data active = IC50 below about 80 µM
Large screens that a line does not name were inactive (follow-up assays come after a bar, where shown). A selection: hits, their analogues and other compounds. The true share with any hit is near 4.7%.

COc1ccc(NC(=O)Nc2sc(NS(=O)(=O)c3ccccc3)nc2C)cc1	none (no result: MT1-MMP act inh)
CCOC(=O)NC(=O)/C(C#N)=N\Nc1cccc(Cl)c1	MPTP inh 92.8 | Rh123 counter 72.9
Cc1ccc(/C=N/Nc2ccnc3cc(Cl)ccc23)c(C)c1	MPTP inh 64 | Rh123 counter 92
CCOCC(=O)OCC(=O)Nc1cc(OC)c([N+](=O)[O-])cc1C	none
COc1ccc(NC(=O)C2Cc3c(-c4ccccc4)ccnc3O2)cc1OC (configuration not stated)	MPTP inh 59 (no result: ADAM10 inh, NR3A LBD binder, ADAM17 inh) | Rh123 counter 85
Fc1ccc(COc2ccc(Br)cc2CNCc2ccncc2)cc1	none
Fc1cccc(NC(=S)NNc2c3ccccc3nc3ccccc23)c1	MPTP inh 92 | Rh123 counter 46
Cc1cc(C)c2sc(N(CCCN(C)C)C(=O)c3ccc(S(=O)(=O)N(C)Cc4ccccc4)cc3)nc2c1	MPTP inh 82 | Rh123 counter inactive | MPTP swell DR 8.8 | MPTP cs DR 45
CSC1=NSC2=NC(=O)/C(=C/c3coc4ccccc4c3=O)C(=N)N12	MPTP inh 95.2, NR3A LBD binder 10.8 | Rh123 counter 80.0
CC(=O)NC(NC(=S)Nc1ccc(N=Nc2ccccc2C)cc1C)C(Cl)(Cl)Cl (configuration not stated)	MPTP inh 88 | Rh123 counter 63
O=C1NC(=S)S/C1=C\c1ccc(SCc2ccccc2)o1	MPTP inh 78 | Rh123 counter 62
COc1ccc([C@@H]2[C@@H]3C(=O)N(C(C)(C)C)C(=O)[C@@H]3[C@]3(Cc4ccc(Cl)cc4)C(=O)N(c4ccc(Br)cc4)C(=O)N23)cc1	none
Fc1ccc(NC(=S)NCc2ccccc2)cc1	none
c1ccc(CC[C@@H]2CC[C@@H](CCc3ccccc3)N2)cc1	MPTP inh 69 | Rh123 counter inactive | MPTP swell DR 10 | MPTP cs DR inactive
COc1ccc(S(=O)(=O)N(CC(C)C)C2CCS(=O)(=O)C2)cc1OC (configuration not stated)	none
CC(C)c1ccc(OCc2ccc(C(=O)N3CCCC3)o2)cc1	MPTP inh 84 | Rh123 counter inactive | MPTP swell DR 12 | MPTP cs DR 18
Cc1cccc(C)c1OCC(=O)Nc1ccc(S(=O)(=O)Nc2ccccn2)cc1	none
N=C1/C(=C/c2cccs2)C(=O)N=C2SN=C(SCc3ccccc3)N12	MPTP inh 85.8 | Rh123 counter 70.9
C[C@H](CO)N1C[C@H](C)[C@@H](CN(C)Cc2ccncc2)Oc2c(NC(=O)CCC(F)(F)F)cccc2C1=O	none
CCOc1ccc(N/C=C/C(=O)c2ccc(OC)cc2)cc1	none
COc1cc(CNCc2c[nH]c3ccccc23)cc(OC)c1	MPTP inh 59.6 | Rh123 counter inactive | MPTP swell DR 6.29 | MPTP cs DR 52.7
CS(=O)(=O)C1=NSC2=NC(=O)/C(=C\c3cccn3-c3ccc(Cl)cc3)C(=N)N21	MPTP inh 96.1, NR3A LBD binder 18.6 | Rh123 counter 60.6
C=CCc1cccc(/C=N/NC(=O)C(C)Nc2ccc(C)cc2)c1O (configuration not stated)	MPTP inh 79.7 | Rh123 counter 62.1
Cc1ccc(NC(=O)CCNS(=O)(=O)c2ccc3c(c2)CCC(=O)N3)c(Br)c1	none
O=C(/C(=C\c1ccccc1)c1nc2ccccc2[nH]1)c1ccc(Cl)cc1	MPTP inh 74.6 | Rh123 counter 75.0
O=[N+]([O-])c1ccc2c(c1)C(=NO)c1cc(Cl)c(Cl)cc1-2	MPTP inh 61 | Rh123 counter 36
O=C(N/N=C/c1cn(-c2cccs2)nc1-c1ccccc1)c1ccccc1O	MPTP inh 98.6, NR3A LBD binder 25.7 | Rh123 counter 31.9
O=C(NNC(=O)c1cccc(S(=O)(=O)N2CCc3ccccc32)c1)c1ccccc1	MPTP inh 100 | Rh123 counter 83
O=C(NNC(=O)C1CCCC1)c1ccccc1F	none
CCOC(=O)C(C)On1c(-c2cccc(Cl)c2)nc2ccc([N+](=O)[O-])cc21 (configuration not stated)	MPTP inh 87, NR3A LBD binder 10 | Rh123 counter 99
CC(NC(=S)Nc1ccc(OC(F)F)cc1OC(F)F)C(C)(C)C (configuration not stated)	MPTP inh 86 | Rh123 counter 91
Cc1ccc(OCC(=O)Nc2ccccc2-c2ccccc2NC(=O)COc2ccc(C)cc2)cc1	none
Cc1nnc(-c2cnn(C)c2N)n1Cc1ccccc1F	none
O=C(CSc1nc2ccccc2o1)NC1CCCC1	none
COc1ccc(NS(=O)(=O)c2ccc(N3CCOCC3)c(NC(=O)C(C)C)c2)cc1	MPTP inh 76 | Rh123 counter 55
CS(=O)c1ccccc1-c1nc(-c2cc(C(F)(F)F)cc(C(F)(F)F)c2)no1 (configuration not stated)	none
COc1ccc(Cc2nc3ccc(C(=O)NCCc4ccccn4)cc3o2)cc1OC	none
Cc1ccc(S(=O)(=O)NCC(=O)OCC(=O)NCc2ccc3c(c2)OCO3)cc1	none
CCOC(=O)C1=NN(c2ccccc2)C(=O)C1	none
Cc1nn(-c2ccccc2)c2c1C(c1cccs1)C(C#N)=C(N)O2 (configuration not stated)	MPTP inh 75 (no result: ADAM10 inh, ADAM17 inh) | Rh123 counter inactive
COc1ccc(CNC(=O)Nc2ccc(OC)cc2)cc1	none (no result: NR3A LBD binder)
C/C(=N\NC(=O)c1cccc(Cl)c1)C1C(=O)c2ccccc2C1=O	MPTP inh 89 | Rh123 counter 85

Screening results as filed in PubChem.
